S1P3 antagonist: blocks the human S1P3 receptor; Q99500; AID 485; inhibition, % at 4.98 µM; 170,000 tested, 0.27% active; CHO S1P3 NFAT-BLA reporter, FRET fluorescence, antagonist mode;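 active means inhibition above the plate cutoff, the mean inhibition of test wells on that plate plus 3 SD, cut at about 28% in these data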;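 further: cells challenged with S1P at its EC80 of 0.8 µM; blue over green emission ratio from cleaved BLA substrate after 4 h stimulation; 0% = S1P-stimulated wells and 100% = unstimulated DMSO-only wells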
Target sequence (Q99500 whole entry, looked up): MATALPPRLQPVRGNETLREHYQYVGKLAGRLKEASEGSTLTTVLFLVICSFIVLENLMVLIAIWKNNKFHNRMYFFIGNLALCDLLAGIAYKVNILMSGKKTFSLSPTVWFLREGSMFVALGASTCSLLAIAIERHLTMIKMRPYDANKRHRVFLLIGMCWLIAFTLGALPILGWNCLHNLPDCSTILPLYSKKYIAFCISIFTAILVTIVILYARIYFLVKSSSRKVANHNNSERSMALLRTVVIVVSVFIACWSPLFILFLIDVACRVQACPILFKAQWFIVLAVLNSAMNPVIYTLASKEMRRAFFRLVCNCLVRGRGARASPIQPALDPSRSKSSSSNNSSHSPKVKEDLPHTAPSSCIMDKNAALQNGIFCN
CHOP inh: blocks CHOP induction under ER stress; CHO-K1 CHOP-promoter luciferase, tunicamycin-induced, 15-18 h; inhibition, % at 10 µM; 220,000 tested, 3.8% active; AID 2732;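 active means compounds that reduced the stress-induced luciferase reporter signal by more than about 70% of percent inhibition, limit read from the data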;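 further: 0% = tunicamycin plus vehicle and 100% = wells without tunicamycin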
Hsp70 activator: transcriptional activators of Hsp70 | AID 1203 | HeLa Hsp70 promoter luciferase reporter, luminescence; scaled: vehicle 0, proteasome-inhibitor control 100% | 200,000 tested, 0.04% active | activation, % at 10 µM;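 active means activation above the mean across all tested compounds plus 3 SD, cutoff set per campaign, cut at about 5.5% in these data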;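 further: 100% = MG132 at 30 µM as the positive control and 0% = DMSO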
MDM2 E3 inh: inhibitors of human Mdm2 E3 ubiquitin ligase. 210,000 tested, 0.11% active. Q00987. signal enhancement, % at 5 µM. cell-based MDM2 ubiquitination luciferase reporter, 2 h; 0 = plate control, 100 = twice control, blank-subtracted. AID 1230;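 active means signal enhancement of 30% or more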;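 further: luminescence tracks abundance of the self-degrading MDM2-luciferase fusion protein; higher signal means inhibition of MDM2 E3 ligase activity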
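Timing – 2 h compound exposure at 37 °C · Assay system – mammalian cells stably expressing self-ubiquitinating, self-degrading MDM2 E3–luciferase fusion · Amount – 2000 cells seeded into each well · Measure – % luminescence enhancement versus blank-corrected plate control mean · Measured by – SteadyLite luminescence, 15 min reagent step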
CHOP inh conf: confirmation of CHOP induction inhibitors | CHO-CHOP promoter luciferase reporter, tunicamycin-induced, luminescence | inhibition, % at 10 µM | shares compounds with CHOP inh | AID 504437 | 2,100 tested, 45% active;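 active means mean of three repeat readings of reporter signal inhibition above a set limit, cut at about 70% in these data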;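 further: 0% = tunicamycin plus vehicle and 100% = wells lacking tunicamycin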
Starred values were filed as active, the others as inactive; x = no result given. In the library only some 4% were active in any assay of this set; here they are far more common.

SMILES	S1P3 antagonist	CHOP inh	Hsp70 activator	MDM2 E3 inh	CHOP inh conf
O=c1c(Cl)c(Cl)cnn1-c1ccccc1	9	101*	2	-13	96*
COc1ccccc1Cc1nc(-c2ccc(Br)o2)no1	18	35	0	-8	x
COc1ccc(NCC(O)COc2ccc(C(C)(C)C)cc2)cc1 (configuration not stated)	2	104*	0	-7	57
COC(=O)c1cc(OC)c(OC)cc1NC(=S)N1CCN(C/C=C/c2ccccc2)CC1	-3	31	0	1	x
Cc1ccc2nc(SC(C(=O)Nc3ccc(F)cc3)c3ccccc3)[nH]c2c1 (configuration not stated)	5	106*	0	x	56
CC1CCN(S(=O)(=O)c2cccc(C(=O)NCc3ccco3)c2)CC1	x	-3	0	6	x
O=C(CN1CCN(c2ncc(C(F)(F)F)cc2Cl)CC1)NCCNc1ncc(C(F)(F)F)cc1Cl	x	101*	0	-6	106*
CC(=O)Nc1sc2c(c1CN1CCCC1)CCCC2	-8	14	x	x	x
Cc1ccc(NC(=O)CSc2nnc([C@H](C)NC(=O)OC(C)(C)C)o2)c(C)c1	0	-3	x	-5	x
Cc1ccc(/C=N/n2c(C3CCCCC3)n[nH]c2=S)s1	-9	105*	0	-6	96*
COc1cccc2cc(-c3cn4ccc(C)cc4n3)c(=O)oc12	x	x	1	x	x
CC(=O)OCCCNc1cc(Sc2ccc(Cl)cc2)c2nonc2c1[N+](=O)[O-]	13	109*	0	-13	114*
Cc1ccc(C(C)C)c(OCc2ccc(C(=O)N/N=C/c3ccc(C(=O)O)cc3)cc2)c1	-4	97*	x	x	31
Cc1cc(C(=O)Nc2ccc3nc(C)sc3c2)c2ccccc2n1	-1	9	x	x	x
CN(c1cnn(-c2ccccc2)c(=O)c1Cl)n1cccc1	-2	-4	x	-5	x
Cc1nc(NC(=O)/C=C/c2ccccc2)n[nH]1	2	97*	0	39*	49
O=C(Nc1ccc(Cl)c([N+](=O)[O-])c1)c1ccc(NCCCN2CCOCC2)c([N+](=O)[O-])c1	x	97*	0	7	-5
CC(C)c1nnc(N2C(=O)c3oc4ccccc4c(=O)c3C2c2ccco2)s1 (configuration not stated)	14	112*	0	3	110*
Cc1cccc(NC(=S)NC(NC(=O)OCc2ccccc2)C(Cl)(Cl)Cl)c1 (configuration not stated)	x	106*	0	-4	103*
NC(=O)c1ccc(C(F)(F)F)n(Cc2c(Cl)cccc2Cl)c1=O	x	102*	-1	-11	112*
C/C(=N\NC(=O)CCc1ccc(S(=O)(=O)N2CCOCC2)cc1)c1ccccc1Cl	-17	11	0	-18	x
Cc1cc(C)n(CCOc2ccc(Cl)cc2Cl)n1	-27	46	0	-11	x
Cc1ccc(N(CC(=O)Nc2c(C)n(C)n(-c3ccccc3)c2=O)S(C)(=O)=O)c(C)c1	0	-5	0	-5	x
COc1cc2c(CCNC(C)=O)c[nH]c2cc1O	x	-5	x	x	x
Cc1csc(NC(=O)Cc2coc3cc(C)c(C(C)C)cc23)n1	x	99*	0	-15	42
SMILES	S1P3 antagonist	CHOP inh	Hsp70 activator	MDM2 E3 inh	CHOP inh conf
Cc1cc(NC(=O)c2c(F)cccc2F)n(-c2nc3ccccc3[nH]2)n1	x	100*	0	-10	-6
COc1ccc(OCC(=O)N/N=C2/C=C(C)CC2)cc1	-5	6	0	0	x
O=C(Nc1ccc(F)cc1)Nc1ccc(NC(=O)c2ccccc2O)cc1	7	45	x	-19	x
Brc1ccc(-c2ccc(/C=N/Nc3nc4ccccc4[nH]3)o2)cc1	-3	13	0	3	x
O=c1oc2ccccc2c(N2CCCC2)c1CN1CCCC1	x	21	0	-36	x
Cc1ccccc1OCc1nnc(SCC(=O)Nc2ccc(N3CCOCC3)c(Cl)c2)n1C	x	60	0	-10	x
Cc1cc(C)c2c(c1)/C(=N/NS(=O)(=O)c1ccc(Br)cc1)CCC2	x	106*	0	-17	82*
CCOC(=O)n1c(=O)n(Cc2cccc(F)c2)c2ccccc21	-18	18	0	-13	x
CC/C(=N\Nc1ccccc1[N+](=O)[O-])c1ccc(O)cc1	4	100*	0	3	26
C=C(C(=O)c1ccccc1)C(C)C(=C)C(=O)c1ccccc1	6	100*	0	-9	110*
COc1ccccc1NS(=O)(=O)c1cc(NC(=O)Nc2ccccc2)ccc1N1CCCCC1	5	56	0	-23	x
O=C(Cc1ccc(Cl)cc1)N/N=C1\CCCc2ccccc21	x	5	0	-24	x
Cc1ccc(C2CC(C(F)(F)F)n3nc(C(=O)Nc4c(C)n(C)n(-c5ccccc5)c4=O)cc3N2)cc1 (configuration not stated)	-49	18	0	9	x
CC1(c2ccccc2)CC(C)(C)n2c(O)c(C3=NC(=S)NC3=O)c3cccc1c32 (configuration not stated)	3	104*	x	x	109*
Cc1ccsc1/C=N/n1c(-c2cc(-c3ccccc3)n[nH]2)n[nH]c1=S	3	0	x	-9	x
CCC1CCCCN1c1nc(-c2ccncc2)nc2ccccc12 (configuration not stated)	x	99*	0	-22	15
NC(=O)CC(NC(=O)Cc1ccc(Br)cc1)c1ccc(N2CCN(c3ccccc3)CC2)c([N+](=O)[O-])c1 (configuration not stated)	x	103*	x	-3	32
COc1cc(N)c(Cl)cc1C(=O)N[C@@H]1CCN(CCCOc2ccc(F)cc2)C[C@@H]1OC	8	-12	0	x	x
COc1ccc2c(-c3ccccc3)cc(=O)[nH]c2c1	x	29	0	-9	x
COc1ccc(C2=C/C(=C/c3cccnc3)C(=O)O2)cc1OC	-1	105*	-1	9	14
CCOc1ccc(S(=O)(=O)Nc2ccc(F)cc2)c(C)c1C	x	106*	0	-17	59
CC(C)C[C@H](NC(=O)c1[nH]cnc1C(=O)Nc1ccccc1)C(=O)OC(C)(C)C	x	106*	x	0	112*
COCc1cc(C)nc(N2CCCCC2)c1C#N	x	-17	0	-3	x
O=C(CN1C(=O)c2cccc3cccc(c23)C1=O)N1CCN(c2ccccn2)CC1	-3	23	0	3	x
O=C(N/N=C/c1cccs1)c1cccc(NC(=O)c2ccc(Cl)cc2)c1	11	104*	0	x	118*
CC(C)Oc1cc(O)c2c(=O)c(-c3ccc(O)cc3)coc2c1	1	x	0	-15	20
CCOc1ccc(N(CC(=O)Nc2cccc(Cl)c2)S(=O)(=O)c2c(C)noc2C)cc1	20	107*	0	-14	81*
CCOc1ccccc1NC(=O)CCSc1nc2n[nH]c(C)c2c(=N)n1-c1ccccc1Cl	x	101*	0	-14	10
O=c1oc2ccccc2c(Cl)c1CN1CCCCC1	-11	107*	0	17	123*

Assay outcomes: PubChem BioAssay, several laboratories
